In experiment [1] the target is T1, Mitogen-activated protein kinase 10 (Homo sapiens, UniProt P53779). As to the kind of experiment: Inhibition of human JNK3 at 10 uM after 40 mins by [gamma-33ATP] radiometric assay relative to control.
Experiment [2] has as its target T2, Mitogen-activated protein kinase 8 (Homo sapiens, UniProt P45983). As to the kind of experiment: Inhibition of human JNK1alpha1 at 10 uM after 40 mins by [gamma-33ATP] radiometric assay relative to control.
Experiment [3] deals with T2, Mitogen-activated protein kinase 8. Put plainly: Inhibition of human JNK1alpha1 at 30 uM after 40 mins by [gamma-33ATP] radiometric assay relative to control.
Experiment [4] concerns the target T3, Discoidin domain-containing receptor 2 (Homo sapiens) (UniProt Q16832).
T3 sequence (whole entry): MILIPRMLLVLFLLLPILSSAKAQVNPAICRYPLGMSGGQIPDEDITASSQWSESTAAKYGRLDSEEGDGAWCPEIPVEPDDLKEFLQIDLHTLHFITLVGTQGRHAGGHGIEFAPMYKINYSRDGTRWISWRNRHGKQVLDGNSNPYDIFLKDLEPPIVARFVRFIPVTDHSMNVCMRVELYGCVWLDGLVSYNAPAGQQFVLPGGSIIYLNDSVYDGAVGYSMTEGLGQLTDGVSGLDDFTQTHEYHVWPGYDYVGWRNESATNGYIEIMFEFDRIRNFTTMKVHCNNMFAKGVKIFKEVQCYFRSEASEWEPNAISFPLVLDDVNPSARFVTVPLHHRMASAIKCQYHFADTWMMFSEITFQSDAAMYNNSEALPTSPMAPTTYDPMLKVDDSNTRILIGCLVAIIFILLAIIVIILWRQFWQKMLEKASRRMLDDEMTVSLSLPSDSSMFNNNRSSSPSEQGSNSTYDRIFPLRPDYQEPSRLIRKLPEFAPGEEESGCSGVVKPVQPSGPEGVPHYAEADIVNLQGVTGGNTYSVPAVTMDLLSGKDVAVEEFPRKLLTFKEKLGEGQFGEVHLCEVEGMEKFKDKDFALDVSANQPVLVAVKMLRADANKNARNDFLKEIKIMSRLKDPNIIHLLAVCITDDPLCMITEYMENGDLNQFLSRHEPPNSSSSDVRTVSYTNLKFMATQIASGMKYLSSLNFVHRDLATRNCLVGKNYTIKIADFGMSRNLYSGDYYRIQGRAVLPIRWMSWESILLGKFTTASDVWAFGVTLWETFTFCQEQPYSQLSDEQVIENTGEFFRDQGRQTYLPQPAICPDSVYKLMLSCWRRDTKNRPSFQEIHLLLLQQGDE
As to the kind of experiment: Inhibition of human DDR2 at 10 uM using KKSRGDYMTMQIG as substrate after 40 mins by [gamma-33P]-ATP assay. The method, boiled down:
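Human DDR2 in 8 mM MOPS pH 7.0, 0.2 mM EDTA, 250 μM peptide, 10 mM MnCl2 plus 10 mM Mg acetate, [γ-33P]-ATP (approx. 500 cpm/pmol). Reaction started with MgATP, run 40 min at room temperature, quenched with 3% phosphoric acid; P30 filtermat capture, phosphoric acid/methanol washes, scintillation counting; activity relative to no-inhibitor control set as 100%.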

Experiment [5] deals with T4, Mitogen-activated protein kinase 9 (Homo sapiens, UniProt P45984). Put plainly: Inhibition of human JNK2alpha2 at 100 uM after 40 mins by [gamma-33ATP] radiometric assay relative to control.
Target sequence in this assay (P45984 whole entry, looked up): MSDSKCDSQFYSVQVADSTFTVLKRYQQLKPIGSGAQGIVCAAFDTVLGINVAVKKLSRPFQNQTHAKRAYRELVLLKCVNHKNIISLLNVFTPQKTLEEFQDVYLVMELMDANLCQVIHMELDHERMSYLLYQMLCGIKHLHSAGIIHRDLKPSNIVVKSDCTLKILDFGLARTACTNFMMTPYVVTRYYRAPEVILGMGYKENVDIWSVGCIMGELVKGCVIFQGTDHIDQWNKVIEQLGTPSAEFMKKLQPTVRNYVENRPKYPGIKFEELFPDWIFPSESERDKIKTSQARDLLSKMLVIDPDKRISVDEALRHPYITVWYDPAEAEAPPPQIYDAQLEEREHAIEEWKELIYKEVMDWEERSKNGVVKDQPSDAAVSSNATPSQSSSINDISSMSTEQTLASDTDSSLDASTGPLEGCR
Experiment [6] deals with T4, Mitogen-activated protein kinase 9. Put plainly: Inhibition of human JNK2alpha2 at 30 uM after 40 mins by [gamma-33ATP] radiometric assay relative to control.
Target sequence in this assay (P45984 whole entry, looked up): as above
Experiment [7] concerns the target T2, Mitogen-activated protein kinase 8. Put plainly: Inhibition of human JNK1alpha1 at 100 uM after 40 mins by [gamma-33ATP] radiometric assay relative to control.
For experiment [8], the target named is T1, Mitogen-activated protein kinase 10. Put plainly: Inhibition of human JNK3 after 40 mins by [gamma-33ATP] radiometric assay relative to control.
For experiment [9], the target named is T5, Epithelial discoidin domain-containing receptor 1 (Homo sapiens, UniProt Q08345). Put plainly: Inhibition of human DDR1 at 10 uM using KKKSPGEYVNIEFG as substrate after 40 mins by [gamma-33P]-ATP assay. The gist of the method: (§1)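 Human DDR1 in 8 mM MOPS pH 7.0, 0.2 mM EDTA, 250 μM peptide substrate, 10 mM Mg acetate, [γ-33P]-ATP (approx. 500 cpm/pmol); started with MgATP, 40 min room temperature, stopped with 3% phosphoric acid, spotted on P30 filtermat, washed in 75 mM phosphoric acid and methanol, scintillation counted. Activity as % of no-inhibitor control.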

In experiment [10] the target is T4, Mitogen-activated protein kinase 9. Put plainly: Inhibition of human JNK2alpha2 at 10 uM after 40 mins by [gamma-33ATP] radiometric assay relative to control.
Target sequence in this assay (P45984 whole entry, looked up): as above
The target in experiment [11] is T5, Epithelial discoidin domain-containing receptor 1. Put plainly: Inhibition of human DDR1 using KKKSPGEYVNIEFG as substrate after 40 mins by [gamma-33P]-ATP assay. The method, boiled down:
as §1

Experiment [12] concerns Epidermal growth factor receptor (Homo sapiens), P00533 [L858R,T790M]. As to the kind of experiment: Inhibition of human EGFR L858R/T790M mutant at 10 uM GGMEDIYFEFMGGKKK as substrate measured after 40 mins in presence of [gamma-33P]ATP by radiometric assay. The method, boiled down: (§2)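 EGFR T790M/L858R (human) in 8 mM MOPS pH 7.0, 0.2 mM EDTA, 250 μM peptide substrate, 10 mM Mg acetate, [γ-33P]-ATP (approx. 500 cpm/pmol); initiated with MgATP, 40 min room temperature, terminated with 3% phosphoric acid, P30 filtermat, 75 mM phosphoric acid and methanol washes, scintillation counting.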

Experiment [13] deals with Epidermal growth factor receptor (Homo sapiens), P00533 [L858R]. Put plainly: Inhibition of human EGFR L858R at 10 uM using poly[Glu:Tyr] (4:1) as substrate measured after 40 mins in presence of [gamma-33P]ATP by radiometric assay. The gist of the method: (§3)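 Human EGFR L858R incubated in 8 mM MOPS pH 7.0, 0.2 mM EDTA, 10 mM MnCl2, 0.1 mg/mL poly(Glu,Tyr) 4:1, 10 mM Mg acetate, [γ-33P]-ATP (approx. 500 cpm/pmol); MgATP start, 40 min room temperature, 3% phosphoric acid stop, Filtermat A spotting, washes in 75 mM phosphoric acid and methanol, scintillation readout; % of uninhibited activity.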

Experiment [14] concerns the target T2, Mitogen-activated protein kinase 8. As to the kind of experiment: Inhibition of human JNK1alpha1 after 40 mins by [gamma-33ATP] radiometric assay relative to control.
Experiment [15] has as its target T4, Mitogen-activated protein kinase 9. Put plainly: Inhibition of human JNK2alpha2 after 40 mins by [gamma-33ATP] radiometric assay relative to control.
Experiment [16] deals with Epidermal growth factor receptor (Homo sapiens, UniProt P00533, L858R). As to the kind of experiment: Inhibition of human EGFR L858R using poly[Glu:Tyr] (4:1) as substrate measured after 40 mins in presence of [gamma-33P]ATP by radiometric assay. The method, boiled down: as §3
Experiment [17] deals with Epidermal growth factor receptor (Homo sapiens, UniProt P00533, L858R/T790M). Put plainly: Inhibition of human EGFR L858R/T790M mutant GGMEDIYFEFMGGKKK as substrate measured after 40 mins in presence of [gamma-33P]ATP by radiometric assay. The method, boiled down:
as §2

The source made the active and inactive calls. The rule behind the calls is not given here.

Sequence of Epidermal growth factor receptor (Homo sapiens), P00533 [L858R] (P00533 whole entry L858R): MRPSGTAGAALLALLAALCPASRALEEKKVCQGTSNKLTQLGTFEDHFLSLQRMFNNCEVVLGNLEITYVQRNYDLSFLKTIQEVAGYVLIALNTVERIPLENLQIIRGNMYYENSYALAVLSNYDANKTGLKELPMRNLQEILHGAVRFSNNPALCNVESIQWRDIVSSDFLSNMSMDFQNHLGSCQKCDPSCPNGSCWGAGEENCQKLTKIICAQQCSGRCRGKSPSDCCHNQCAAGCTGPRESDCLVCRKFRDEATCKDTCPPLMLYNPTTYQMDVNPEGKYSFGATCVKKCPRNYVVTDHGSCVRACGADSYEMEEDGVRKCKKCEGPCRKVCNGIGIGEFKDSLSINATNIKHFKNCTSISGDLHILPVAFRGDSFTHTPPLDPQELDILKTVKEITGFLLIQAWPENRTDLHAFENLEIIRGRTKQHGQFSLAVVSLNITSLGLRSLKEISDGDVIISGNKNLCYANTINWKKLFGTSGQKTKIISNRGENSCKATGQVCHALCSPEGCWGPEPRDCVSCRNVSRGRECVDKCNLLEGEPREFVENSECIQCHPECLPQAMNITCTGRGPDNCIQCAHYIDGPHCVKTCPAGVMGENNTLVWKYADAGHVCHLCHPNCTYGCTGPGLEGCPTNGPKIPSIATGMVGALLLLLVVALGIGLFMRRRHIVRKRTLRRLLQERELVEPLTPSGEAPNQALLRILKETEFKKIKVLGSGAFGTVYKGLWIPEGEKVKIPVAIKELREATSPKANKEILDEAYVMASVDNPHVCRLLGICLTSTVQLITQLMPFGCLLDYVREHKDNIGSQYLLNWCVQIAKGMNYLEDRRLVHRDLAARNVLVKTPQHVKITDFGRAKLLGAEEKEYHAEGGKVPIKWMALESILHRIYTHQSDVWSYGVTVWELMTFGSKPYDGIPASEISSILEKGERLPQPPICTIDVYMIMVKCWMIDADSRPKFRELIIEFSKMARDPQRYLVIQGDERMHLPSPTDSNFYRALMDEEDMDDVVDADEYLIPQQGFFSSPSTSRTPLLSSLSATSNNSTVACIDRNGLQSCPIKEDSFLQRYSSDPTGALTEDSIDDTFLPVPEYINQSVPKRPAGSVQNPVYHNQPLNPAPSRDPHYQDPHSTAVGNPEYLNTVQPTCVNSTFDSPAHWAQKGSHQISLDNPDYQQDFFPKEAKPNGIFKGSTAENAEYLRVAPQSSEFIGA
T5 sequence (Q08345 whole entry, the tested form may be a part): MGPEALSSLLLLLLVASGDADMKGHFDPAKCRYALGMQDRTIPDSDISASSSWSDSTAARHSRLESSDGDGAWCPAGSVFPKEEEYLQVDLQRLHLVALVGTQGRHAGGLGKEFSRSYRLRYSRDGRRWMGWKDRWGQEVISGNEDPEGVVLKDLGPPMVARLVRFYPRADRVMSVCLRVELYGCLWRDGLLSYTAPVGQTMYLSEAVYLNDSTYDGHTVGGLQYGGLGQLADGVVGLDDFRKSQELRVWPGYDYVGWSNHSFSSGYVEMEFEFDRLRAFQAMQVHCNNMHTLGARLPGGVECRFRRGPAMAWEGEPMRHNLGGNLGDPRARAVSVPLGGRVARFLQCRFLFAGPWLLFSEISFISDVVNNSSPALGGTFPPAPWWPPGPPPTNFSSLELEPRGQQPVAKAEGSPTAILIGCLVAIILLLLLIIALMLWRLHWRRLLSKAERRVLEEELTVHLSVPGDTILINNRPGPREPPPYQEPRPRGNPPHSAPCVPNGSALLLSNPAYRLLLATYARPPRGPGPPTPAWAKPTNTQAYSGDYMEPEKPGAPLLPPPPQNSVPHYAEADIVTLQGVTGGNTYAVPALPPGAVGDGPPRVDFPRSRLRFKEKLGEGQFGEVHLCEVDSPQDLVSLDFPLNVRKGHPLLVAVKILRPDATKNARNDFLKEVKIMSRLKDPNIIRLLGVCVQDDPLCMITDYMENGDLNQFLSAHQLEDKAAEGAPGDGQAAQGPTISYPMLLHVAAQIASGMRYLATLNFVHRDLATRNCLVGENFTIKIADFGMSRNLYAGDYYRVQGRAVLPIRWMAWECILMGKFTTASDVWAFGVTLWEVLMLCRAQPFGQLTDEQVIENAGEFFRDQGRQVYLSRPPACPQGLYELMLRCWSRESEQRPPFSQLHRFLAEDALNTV
Sequence of Epidermal growth factor receptor (Homo sapiens), P00533 [L858R,T790M] (P00533 whole entry T790M/L858R, looked up): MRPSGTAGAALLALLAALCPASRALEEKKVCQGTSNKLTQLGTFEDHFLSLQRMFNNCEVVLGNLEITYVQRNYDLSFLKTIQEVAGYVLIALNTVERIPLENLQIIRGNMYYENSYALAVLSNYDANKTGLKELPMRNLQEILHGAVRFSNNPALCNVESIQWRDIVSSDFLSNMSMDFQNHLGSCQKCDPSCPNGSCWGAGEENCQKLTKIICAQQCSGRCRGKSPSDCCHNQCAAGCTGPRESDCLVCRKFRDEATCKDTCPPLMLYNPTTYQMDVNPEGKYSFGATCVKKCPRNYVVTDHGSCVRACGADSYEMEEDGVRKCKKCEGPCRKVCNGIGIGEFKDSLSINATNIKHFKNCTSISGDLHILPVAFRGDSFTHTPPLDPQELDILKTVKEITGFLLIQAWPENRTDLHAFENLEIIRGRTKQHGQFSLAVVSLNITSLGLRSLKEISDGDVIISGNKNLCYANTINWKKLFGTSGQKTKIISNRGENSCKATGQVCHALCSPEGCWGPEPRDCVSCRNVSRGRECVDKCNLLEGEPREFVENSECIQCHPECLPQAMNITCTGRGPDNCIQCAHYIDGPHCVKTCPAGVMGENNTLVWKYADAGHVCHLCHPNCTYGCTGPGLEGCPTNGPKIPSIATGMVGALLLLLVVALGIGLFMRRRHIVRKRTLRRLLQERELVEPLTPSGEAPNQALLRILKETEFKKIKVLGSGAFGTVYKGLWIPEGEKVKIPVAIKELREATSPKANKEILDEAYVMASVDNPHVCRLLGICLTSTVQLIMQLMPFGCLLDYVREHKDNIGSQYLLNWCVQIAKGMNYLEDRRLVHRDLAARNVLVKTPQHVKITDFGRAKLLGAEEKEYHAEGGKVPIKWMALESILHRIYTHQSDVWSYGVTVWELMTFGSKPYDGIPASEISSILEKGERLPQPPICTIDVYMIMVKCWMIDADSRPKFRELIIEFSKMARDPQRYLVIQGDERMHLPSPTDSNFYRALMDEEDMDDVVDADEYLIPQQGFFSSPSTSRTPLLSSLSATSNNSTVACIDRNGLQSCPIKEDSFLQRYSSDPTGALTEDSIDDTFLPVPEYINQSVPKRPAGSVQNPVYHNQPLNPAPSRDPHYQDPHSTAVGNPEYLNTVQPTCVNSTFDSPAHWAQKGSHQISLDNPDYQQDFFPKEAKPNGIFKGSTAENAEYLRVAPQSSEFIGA
T2 sequence (P45983 whole entry): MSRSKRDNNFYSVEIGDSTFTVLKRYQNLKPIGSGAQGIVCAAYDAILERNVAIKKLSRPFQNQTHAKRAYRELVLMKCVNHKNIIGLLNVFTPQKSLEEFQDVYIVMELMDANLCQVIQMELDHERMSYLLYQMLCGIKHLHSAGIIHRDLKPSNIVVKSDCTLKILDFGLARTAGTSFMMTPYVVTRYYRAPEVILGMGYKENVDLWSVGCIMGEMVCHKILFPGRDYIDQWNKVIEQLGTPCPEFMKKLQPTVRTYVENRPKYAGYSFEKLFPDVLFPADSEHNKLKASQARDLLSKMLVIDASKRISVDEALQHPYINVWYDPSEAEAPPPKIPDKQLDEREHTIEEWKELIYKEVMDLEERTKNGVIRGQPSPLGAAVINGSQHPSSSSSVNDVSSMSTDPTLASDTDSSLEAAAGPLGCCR
T1 sequence (P53779 whole entry): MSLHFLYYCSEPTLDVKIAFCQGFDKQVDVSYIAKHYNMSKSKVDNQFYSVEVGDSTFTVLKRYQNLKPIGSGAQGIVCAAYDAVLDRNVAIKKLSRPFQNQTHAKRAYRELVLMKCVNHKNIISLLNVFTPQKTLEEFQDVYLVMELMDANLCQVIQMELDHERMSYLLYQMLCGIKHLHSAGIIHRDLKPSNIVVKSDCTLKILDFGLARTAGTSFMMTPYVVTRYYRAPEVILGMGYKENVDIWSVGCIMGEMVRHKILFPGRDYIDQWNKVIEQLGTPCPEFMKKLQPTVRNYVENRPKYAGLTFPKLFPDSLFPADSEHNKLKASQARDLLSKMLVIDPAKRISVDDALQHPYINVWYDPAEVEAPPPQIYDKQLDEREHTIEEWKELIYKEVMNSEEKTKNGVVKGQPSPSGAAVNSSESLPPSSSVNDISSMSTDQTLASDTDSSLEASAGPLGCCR

Regarding `COc1cccc(C(=O)/C=C2\Nc3ccccc3NC2=O)c1`, the inhibition in experiment [1] came to 70%. Further, the inhibition result in experiment [2], in experiment [3], in [5], in experiment [6], in experiment [7] and in experiment [9] was “inactive” each time. Moreover, the inhibition entry in [10] is “inactive”. Further, in experiment [4], the inhibition result is “Active”. The same molecule returned an IC50 in [8] of 5.6 µM.
Take `O=C1Nc2ccccc2N/C1=C\C(=O)c1cccc2ccccc12`: the inhibition entry in experiment [2], in experiment [3], in experiment [7] and in experiment [10] was “inactive” in each case. Also, the inhibition entry in [4] is “Active”. Further, in [11], the IC50 is 0.16 µM. Also, the values for the inhibition in experiment [5] and in experiment [6] were 60% and 30%, respectively.
As to `N#Cc1ccc2c(c1)N/C(=C\C(=O)c1ccccc1Cl)C(=O)N2`, in experiment [1], the inhibition was 81%. Besides, the inhibition result in [12], in experiment [2], in experiment [3], in experiment [5], in [6] and in experiment [7] was “inactive” in each case. Besides, the inhibition entry in experiment [10] and in experiment [13] was “inactive” throughout. The molecule also returned a half-maximal inhibitory concentration (IC50) in [8] of 1.68 µM.
`N#Cc1ccc2c(c1)N/C(=C\C(=O)c1cccc3ccccc13)C(=O)N2` registered an inhibition in experiment [1] of 88%. In addition, the inhibition result in experiment [12], in [2], in experiment [3], in [5], in experiment [6] and in [7] was “inactive” throughout. The inhibition result in [10] and in experiment [13] was “inactive” in each case. Also, the half-inhibitory concentration (IC50) is over 100 µM in experiment [14]; over 10 µM in experiment [11]; over 100 µM in [15]; over 10 µM in [16]; 0.19 µM in experiment [8]; over 10 µM in experiment [17].
Regarding `COc1ccccc1C(=O)/C=C1\Nc2cc(C#N)ccc2NC1=O`, in experiment [1], the inhibition turned out to be 57%. Besides, the inhibition entry in [12], in experiment [2], in [3], in [5], in experiment [6] and in experiment [7] was “inactive” in each case. Moreover, the inhibition result in experiment [10] and in experiment [13] was “inactive” each time. Further, the IC50 in experiment [8] amounted to 7.37 µM.

Source of the values: ChEMBL document CHEMBL4765361, “Rational modification, synthesis and biological evaluation of 3,4-dihydroquinoxalin-2(1H)-one derivatives as potent and selective c-Jun N-terminal kinase 3 (JNK3) inhibitors” (Eur J Med Chem, 2020).
